Experimental data reported in ChEMBL document CHEMBL1255404, “Spread of OXA-48-encoding plasmid in Turkey and beyond” (2010).
Converted amounts (≈) assume the structure as drawn.

Columns and labels:
Assay type in all cases: functional
Klebsiella pneumoniae [1] = assay: Antimicrobial activity against Klebsiella pneumoniae isolate KpL expressing beta-lactamase OXA-48 by Etest method
Klebsiella pneumoniae [2] = assay: Antimicrobial activity against Klebsiella pneumoniae isolate Kp11978 expressing beta-lactamase OXA-48, SHV-2a and TEM-1 by Etest method
Escherichia coli [3] = assay: Antimicrobial activity against Escherichia coli isolate J53 harboring pA-1 containing beta-lactamase OXA-48 located within transposon Tn1999 by Etest method
In short: (§1)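 β-Lactam MICs read with Etest strips. Strains are E. coli J53 recipient and J53 transconjugants carrying OXA-48-positive plasmids recovered from clinical enterobacterial isolates.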

Klebsiella pneumoniae [4] = assay: Antimicrobial activity against Klebsiella pneumoniae isolate KpB expressing OXA-48 and CTX-M-15 by Etest method
Escherichia coli [5] = assay: Antimicrobial activity against Escherichia coli isolate J53 harboring pBb containing beta-lactamase OXA-48 located within transposon Tn1999.2 by Etest method; in short: as §1
Klebsiella pneumoniae [6] = assay: Antimicrobial activity against Klebsiella pneumoniae isolate Kp3A expressing beta-lactamase OXA-48 by Etest method
In short: (§2)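 MICs of β-lactams read from Etest strips. The test organisms are carbapenem-resistant, OXA-48-positive clinical Enterobacteriaceae isolates recovered from Turkey, Lebanon, Egypt, France and Belgium.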

Escherichia coli [7] = assay: Antimicrobial activity against Escherichia coli isolate J53 harboring p3A containing beta-lactamase OXA-48 located within transposon Tn1999 by Etest method; in short: as §1
Klebsiella pneumoniae [8] = assay: Antimicrobial activity against Klebsiella pneumoniae isolate Kp4A expressing beta-lactamase OXA-48 and CTX-M-15 by Etest method
Klebsiella pneumoniae [9] = assay: Antimicrobial activity against Klebsiella pneumoniae isolate Kp5A expressing beta-lactamase OXA-48 and SHV-5 by Etest method
Klebsiella pneumoniae [10] = assay: Antimicrobial activity against Klebsiella pneumoniae isolate Kp6A expressing beta-lactamase OXA-48 and TEM-150 by Etest method
Escherichia coli [11] = assay: Antimicrobial activity against Escherichia coli isolate J53 harboring p4A containing beta-lactamase OXA-48 located within transposon Tn1999 by Etest method; in short: as §1
Escherichia coli [12] = assay: Antimicrobial activity against Escherichia coli isolate J53 harboring p5A containing beta-lactamase OXA-48 located within transposon Tn1999 by Etest method; in short: as §1
Escherichia coli [13] = assay: Antimicrobial activity against Escherichia coli isolate J53 harboring p6A containing beta-lactamase OXA-48 located within transposon Tn1999 by Etest method; in short: as §1
Klebsiella pneumoniae [14] = assay: Antimicrobial activity against Klebsiella pneumoniae isolate Kp7A expressing beta-lactamase OXA-48 by Etest method; in short: as §2
Escherichia coli [15] = assay: Antimicrobial activity against Escherichia coli isolate J53 harboring p7A containing beta-lactamase OXA-48 located within transposon Tn1999 by Etest method; in short: as §1
Klebsiella pneumoniae [16] = assay: Antimicrobial activity against Klebsiella pneumoniae isolate KpI-1 expressing beta-lactamase OXA-48 and CTX-M-15 by Etest method
Klebsiella pneumoniae [17] = assay: Antimicrobial activity against Klebsiella pneumoniae isolate KpI-2 expressing beta-lactamase OXA-48 and CTX-M-15 by Etest method
Escherichia coli [18] = assay: Antimicrobial activity against Escherichia coli isolate J53 harboring pI-1 containing beta-lactamase OXA-48 located within transposon Tn1999.2 by Etest method; in short: as §1
Escherichia coli [19] = assay: Antimicrobial activity against Escherichia coli isolate J53 harboring pI-2 containing beta-lactamase OXA-48 located within transposon Tn1999.2 by Etest method; in short: as §1
Klebsiella pneumoniae [20] = assay: Antimicrobial activity against Klebsiella pneumoniae isolate KpBIC expressing beta-lactamase OXA-48 by Etest method; in short: as §2
Escherichia coli [21] = assay: Antimicrobial activity against Escherichia coli isolate TOP10 harboring pBIC containing beta-lactamase OXA-48 located within transposon Tn1999.2 by Etest method
In short: (§3)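 β-Lactam MICs read with Etest strips. Strains are E. coli TOP10 host and TOP10 transformants made with plasmid DNA extract when conjugation failed. Transformants were selected on LB agar with ticarcillin 50 μg/ml.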

Klebsiella pneumoniae [22] = assay: Antimicrobial activity against Klebsiella pneumoniae isolate KpE expressing beta-lactamase OXA-48 and CTX-M-15 by Etest method
Escherichia coli [23] = assay: Antimicrobial activity against Escherichia coli isolate J53 harboring pE containing beta-lactamase OXA-48 located within transposon Tn1999.2 by Etest method; in short: as §1
Klebsiella pneumoniae [24] = assay: Antimicrobial activity against Klebsiella pneumoniae isolate KpBEL expressing beta-lactamase OXA-48 by Etest method; in short: as §2
Escherichia coli [25] = assay: Antimicrobial activity against Escherichia coli isolate J53 harboring pBEL containing beta-lactamase OXA-48 located within transposon Tn1999.2 by Etest method; in short: as §1
Escherichia coli [26] = assay: Antimicrobial activity against Escherichia coli isolate J53 harboring pL containing beta-lactamase OXA-48 located within transposon Tn1999.2 by Etest method; in short: as §1
Providencia rettgeri = assay: Antimicrobial activity against Providencia rettgeri isolate expressing beta-lactamase OXA-48 and TEM-101 by Etest method
Escherichia coli [27] = assay: Antimicrobial activity against Escherichia coli isolate TOP10 harboring pPR containing beta-lactamase and TEM-101 by Etest method; in short: as §3
Enterobacter cloacae [28] = assay: Antimicrobial activity against Enterobacter cloacae isolate 1 expressing beta-lactamase OXA-48 and SHV-5 by Etest method
Escherichia coli [29] = assay: Antimicrobial activity against Escherichia coli isolate J53 harboring pEnc1 containing beta-lactamase OXA-48 located within transposon Tn1999 by Etest method; in short: as §1
Enterobacter cloacae [30] = assay: Antimicrobial activity against Enterobacter cloacae isolate 2 expressing beta-lactamase OXA-48 and SHV-5 by Etest method
Escherichia coli [31] = assay: Antimicrobial activity against Escherichia coli isolate J53 harboring pEnc2 containing beta-lactamase OXA-48 located within transposon Tn1999 by Etest method; in short: as §1
Citrobacter freundii = assay: Antimicrobial activity against Citrobacter freundii isolate expressing beta-lactamase OXA-48 by Etest method
Escherichia coli [32] = assay: Antimicrobial activity against Escherichia coli isolate J53 harboring pCF containing beta-lactamase OXA-48 located within transposon Tn1999 by Etest method; in short: as §1
Escherichia coli [33] = assay: Antimicrobial activity against Escherichia coli isolate A expressing beta-lactamase OXA-48 and TEM-150 by Etest method
Escherichia coli [34] = assay: Antimicrobial activity against Escherichia coli isolate J53 harboring pEcA containing beta-lactamase OXA-48 located within transposon Tn1999.2 by Etest method; in short: as §1
Escherichia coli [35] = assay: Antimicrobial activity against Escherichia coli isolate J53 by Etest method; in short: as §1
Escherichia coli [36] = assay: Antimicrobial activity against Escherichia coli isolate TOP10 by Etest method; in short: as §3

Structure (SMILES) | MIC (Klebsiella pneumoniae [1]) | MIC (Klebsiella pneumoniae [2]) | MIC (Escherichia coli [3]) | MIC (Klebsiella pneumoniae [4]) | MIC (Escherichia coli [5]) | MIC (Klebsiella pneumoniae [6]) | MIC (Escherichia coli [7]) | MIC (Klebsiella pneumoniae [8]) | MIC (Klebsiella pneumoniae [9]) | MIC (Klebsiella pneumoniae [10]) | MIC (Escherichia coli [11]) | MIC (Escherichia coli [12]) | MIC (Escherichia coli [13]) | MIC (Klebsiella pneumoniae [14]) | MIC (Escherichia coli [15]) | MIC (Klebsiella pneumoniae [16]) | MIC (Klebsiella pneumoniae [17]) | MIC (Escherichia coli [18]) | MIC (Escherichia coli [19]) | MIC (Klebsiella pneumoniae [20]) | other results
CC(C)(O/N=C(\C(=O)N[C@@H]1C(=O)N2C(C(=O)[O-])=C(C[n+]3ccccc3)CS[C@H]12)c1csc(N)n1)C(=O)O [CEFTAZIDIME] | 0.75 µg/mL (≈ 1.37 µM) | 512 µg/mL (≈ 937 µM) | 0.12 µg/mL (≈ 0.22 µM) | > 512 µg/mL | 1 µg/mL (≈ 1.83 µM) | 0.25 µg/mL (≈ 0.457 µM) | 0.25 µg/mL (≈ 0.457 µM) | 512 µg/mL (≈ 937 µM) | 512 µg/mL (≈ 937 µM) | 512 µg/mL (≈ 937 µM) | 0.12 µg/mL (≈ 0.22 µM) | 0.12 µg/mL (≈ 0.22 µM) | 0.12 µg/mL (≈ 0.22 µM) | 0.12 µg/mL (≈ 0.22 µM) | 0.12 µg/mL (≈ 0.22 µM) | 512 µg/mL (≈ 937 µM) | 512 µg/mL (≈ 937 µM) | 0.12 µg/mL (≈ 0.22 µM) | 0.12 µg/mL (≈ 0.22 µM) | 0.12 µg/mL (≈ 0.22 µM) | MIC (Escherichia coli [21]): 0.12 µg/mL (≈ 0.22 µM); MIC (Klebsiella pneumoniae [22]): 512 µg/mL (≈ 937 µM); MIC (Escherichia coli [23]): 0.12 µg/mL (≈ 0.22 µM); MIC (Klebsiella pneumoniae [24]): 1 µg/mL (≈ 1.83 µM); MIC (Escherichia coli [25]): 0.75 µg/mL (≈ 1.37 µM); MIC (Escherichia coli [26]): 0.75 µg/mL (≈ 1.37 µM); MIC (Providencia rettgeri): 512 µg/mL (≈ 937 µM); MIC (Escherichia coli [27]): 512 µg/mL (≈ 937 µM); MIC (Enterobacter cloacae [28]): > 512 µg/mL; MIC (Escherichia coli [29]): 0.75 µg/mL (≈ 1.37 µM); MIC (Enterobacter cloacae [30]): 32 µg/mL (≈ 58.5 µM); MIC (Escherichia coli [31]): 0.75 µg/mL (≈ 1.37 µM); MIC (Citrobacter freundii): 512 µg/mL (≈ 937 µM); MIC (Escherichia coli [32]): 0.75 µg/mL (≈ 1.37 µM); MIC (Escherichia coli [33]): 512 µg/mL (≈ 937 µM); MIC (Escherichia coli [34]): 0.75 µg/mL (≈ 1.37 µM); MIC (Escherichia coli [35]): 0.06 µg/mL (≈ 0.11 µM); MIC (Escherichia coli [36]): 0.06 µg/mL (≈ 0.11 µM)
CC(=O)OCC1=C(C(=O)O)N2C(=O)[C@@H](NC(=O)Cc3cccs3)[C@H]2SC1 [CEPHALOTHIN] | 32 µg/mL (≈ 80.7 µM) | > 512 µg/mL | 0.5 µg/mL (≈ 1.26 µM) | > 512 µg/mL | 16 µg/mL (≈ 40.4 µM) | > 512 µg/mL | 16 µg/mL (≈ 40.4 µM) | > 512 µg/mL | > 512 µg/mL | > 512 µg/mL | 16 µg/mL (≈ 40.4 µM) | 16 µg/mL (≈ 40.4 µM) | 16 µg/mL (≈ 40.4 µM) | > 512 µg/mL | 16 µg/mL (≈ 40.4 µM) | > 512 µg/mL | > 512 µg/mL | 16 µg/mL (≈ 40.4 µM) | 16 µg/mL (≈ 40.4 µM) | > 512 µg/mL | MIC (Escherichia coli [21]): 16 µg/mL (≈ 40.4 µM); MIC (Klebsiella pneumoniae [22]): > 512 µg/mL; MIC (Escherichia coli [23]): 16 µg/mL (≈ 40.4 µM); MIC (Klebsiella pneumoniae [24]): 16 µg/mL (≈ 40.4 µM); MIC (Escherichia coli [25]): 16 µg/mL (≈ 40.4 µM); MIC (Escherichia coli [26]): 8 µg/mL (≈ 20.2 µM); MIC (Providencia rettgeri): > 512 µg/mL; MIC (Escherichia coli [27]): 16 µg/mL (≈ 40.4 µM); MIC (Enterobacter cloacae [28]): > 512 µg/mL; MIC (Escherichia coli [29]): 16 µg/mL (≈ 40.4 µM); MIC (Enterobacter cloacae [30]): > 512 µg/mL; MIC (Escherichia coli [31]): 16 µg/mL (≈ 40.4 µM); MIC (Citrobacter freundii): > 512 µg/mL; MIC (Escherichia coli [32]): > 512 µg/mL; MIC (Escherichia coli [33]): > 512 µg/mL; MIC (Escherichia coli [34]): 16 µg/mL (≈ 40.4 µM); MIC (Escherichia coli [35]): 4 µg/mL (≈ 10.1 µM); MIC (Escherichia coli [36]): 4 µg/mL (≈ 10.1 µM)
CCN1CCN(C(=O)N[C@@H](C(=O)N[C@@H]2C(=O)N3[C@@H]2SC(C)(C)[C@@H]3C(=O)O)c2ccccc2)C(=O)C1=O [PIPERACILLIN] | 96 µg/mL (≈ 185 µM) | > 512 µg/mL | 8 µg/mL (≈ 15.5 µM) | > 512 µg/mL | > 512 µg/mL | > 512 µg/mL | 512 µg/mL (≈ 989 µM) | > 512 µg/mL | > 512 µg/mL | > 512 µg/mL | > 512 µg/mL | > 512 µg/mL | > 512 µg/mL | > 512 µg/mL | > 512 µg/mL | > 512 µg/mL | > 512 µg/mL | 512 µg/mL (≈ 989 µM) | 512 µg/mL (≈ 989 µM) | > 512 µg/mL | MIC (Escherichia coli [21]): > 512 µg/mL; MIC (Klebsiella pneumoniae [22]): > 512 µg/mL; MIC (Escherichia coli [23]): 512 µg/mL (≈ 989 µM); MIC (Klebsiella pneumoniae [24]): > 256 µg/mL; MIC (Escherichia coli [25]): 128 µg/mL (≈ 247 µM); MIC (Escherichia coli [26]): 64 µg/mL (≈ 124 µM); MIC (Providencia rettgeri): > 256 µg/mL; MIC (Escherichia coli [27]): 128 µg/mL (≈ 247 µM); MIC (Enterobacter cloacae [28]): > 512 µg/mL; MIC (Escherichia coli [29]): > 512 µg/mL; MIC (Enterobacter cloacae [30]): > 512 µg/mL; MIC (Escherichia coli [31]): > 512 µg/mL; MIC (Citrobacter freundii): > 512 µg/mL; MIC (Escherichia coli [32]): > 512 µg/mL; MIC (Escherichia coli [33]): > 256 µg/mL; MIC (Escherichia coli [34]): 128 µg/mL (≈ 247 µM); MIC (Escherichia coli [35]): 1 µg/mL (≈ 1.93 µM); MIC (Escherichia coli [36]): 2 µg/mL (≈ 3.86 µM)
